# Reference: ChEMBL document CHEMBL3352338, “Development and biological evaluation of potent and selective c-KIT(D816V) inhibitors” (J Med Chem, 2014)
# The source made the active and inactive calls. No cut-off for these calls is given here.
# Key:
# [1] = molecular target: Phosphatidylinositol 4,5-bisphosphate 3-kinase catalytic subunit alpha isoform (Homo sapiens, UniProt P42336); test: Inhibition of PI3Kalpha (unknown origin)
# [2] = molecular target: Mast/stem cell growth factor receptor Kit (Homo sapiens, UniProt P10721); test: Inhibition of wild type c-KIT (unknown origin)
# [3] = Antiproliferative activity against human HMC-1.2 cells carrying V560G, D816V mutant assessed as cell growth inhibition by MTT assay; format: functional, cell-based
# How it was run: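 Cell viability by MTT assay in imatinib-resistant HMC-1.2 human mast cells (V560G, D816V), 48 h exposure across a range of concentrations.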
# [4] = molecular target: Mast/stem cell growth factor receptor Kit (Homo sapiens, UniProt P10721, D816V); test: Inhibition of c-KIT D816V mutant (unknown origin)
# [5] = molecular target: Signal transducer and activator of transcription 3 (Homo sapiens) (UniProt P40763); test: Inhibition of STAT3 phosphorylation in imatinib-resistant human HMC-1.2 cells at 5 uM after 1 hr by Western immunoblotting analysis
# Signal transducer and activator of transcription 3 (Homo sapiens), sequence (P40763 whole entry): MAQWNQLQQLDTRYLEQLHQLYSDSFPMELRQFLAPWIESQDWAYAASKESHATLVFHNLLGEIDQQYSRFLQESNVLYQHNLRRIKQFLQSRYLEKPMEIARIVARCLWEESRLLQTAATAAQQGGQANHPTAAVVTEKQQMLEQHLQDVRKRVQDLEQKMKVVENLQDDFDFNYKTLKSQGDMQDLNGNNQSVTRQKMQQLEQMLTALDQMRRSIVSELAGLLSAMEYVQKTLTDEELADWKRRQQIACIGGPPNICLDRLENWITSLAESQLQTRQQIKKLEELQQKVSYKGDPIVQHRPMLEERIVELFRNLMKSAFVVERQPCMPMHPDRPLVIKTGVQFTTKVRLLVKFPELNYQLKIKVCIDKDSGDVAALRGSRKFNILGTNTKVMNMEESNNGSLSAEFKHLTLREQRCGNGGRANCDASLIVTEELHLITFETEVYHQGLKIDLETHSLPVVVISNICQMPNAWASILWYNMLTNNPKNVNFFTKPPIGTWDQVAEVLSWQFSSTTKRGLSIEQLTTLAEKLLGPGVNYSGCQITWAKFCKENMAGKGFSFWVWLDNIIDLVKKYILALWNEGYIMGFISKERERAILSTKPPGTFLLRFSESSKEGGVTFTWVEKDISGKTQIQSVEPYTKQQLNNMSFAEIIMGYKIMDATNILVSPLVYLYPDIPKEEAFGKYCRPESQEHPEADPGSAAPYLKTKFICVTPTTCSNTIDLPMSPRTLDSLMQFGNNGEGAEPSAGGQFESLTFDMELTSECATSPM
# Mast/stem cell growth factor receptor Kit (Homo sapiens, UniProt P10721, D816V), sequence (P10721 26-976 D816V limits assumed): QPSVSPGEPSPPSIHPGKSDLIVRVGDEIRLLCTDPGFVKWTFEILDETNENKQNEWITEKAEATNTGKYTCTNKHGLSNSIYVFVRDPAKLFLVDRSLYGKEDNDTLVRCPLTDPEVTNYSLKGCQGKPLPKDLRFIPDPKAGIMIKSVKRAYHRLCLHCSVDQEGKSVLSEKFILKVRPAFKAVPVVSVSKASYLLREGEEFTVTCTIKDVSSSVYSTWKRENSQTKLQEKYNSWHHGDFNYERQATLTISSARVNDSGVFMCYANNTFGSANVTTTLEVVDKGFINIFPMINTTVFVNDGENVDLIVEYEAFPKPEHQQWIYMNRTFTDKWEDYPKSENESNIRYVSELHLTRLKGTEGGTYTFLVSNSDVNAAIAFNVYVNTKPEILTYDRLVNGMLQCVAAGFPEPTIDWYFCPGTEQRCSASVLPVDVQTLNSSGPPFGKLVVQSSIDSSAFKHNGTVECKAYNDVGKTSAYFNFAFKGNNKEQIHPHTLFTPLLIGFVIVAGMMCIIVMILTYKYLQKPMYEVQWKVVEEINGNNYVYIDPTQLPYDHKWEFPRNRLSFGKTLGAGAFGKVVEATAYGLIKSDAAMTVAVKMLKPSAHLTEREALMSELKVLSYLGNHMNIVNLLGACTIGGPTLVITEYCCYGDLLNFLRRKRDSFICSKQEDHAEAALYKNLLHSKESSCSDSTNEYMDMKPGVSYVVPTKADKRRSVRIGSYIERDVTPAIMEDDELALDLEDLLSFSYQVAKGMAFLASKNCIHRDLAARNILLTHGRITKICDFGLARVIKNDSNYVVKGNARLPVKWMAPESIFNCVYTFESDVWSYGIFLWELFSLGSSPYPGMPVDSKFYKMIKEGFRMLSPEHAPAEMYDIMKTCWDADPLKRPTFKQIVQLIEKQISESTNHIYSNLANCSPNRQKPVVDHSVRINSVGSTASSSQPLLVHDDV
# Mast/stem cell growth factor receptor Kit (Homo sapiens, UniProt P10721), sequence (P10721 whole entry): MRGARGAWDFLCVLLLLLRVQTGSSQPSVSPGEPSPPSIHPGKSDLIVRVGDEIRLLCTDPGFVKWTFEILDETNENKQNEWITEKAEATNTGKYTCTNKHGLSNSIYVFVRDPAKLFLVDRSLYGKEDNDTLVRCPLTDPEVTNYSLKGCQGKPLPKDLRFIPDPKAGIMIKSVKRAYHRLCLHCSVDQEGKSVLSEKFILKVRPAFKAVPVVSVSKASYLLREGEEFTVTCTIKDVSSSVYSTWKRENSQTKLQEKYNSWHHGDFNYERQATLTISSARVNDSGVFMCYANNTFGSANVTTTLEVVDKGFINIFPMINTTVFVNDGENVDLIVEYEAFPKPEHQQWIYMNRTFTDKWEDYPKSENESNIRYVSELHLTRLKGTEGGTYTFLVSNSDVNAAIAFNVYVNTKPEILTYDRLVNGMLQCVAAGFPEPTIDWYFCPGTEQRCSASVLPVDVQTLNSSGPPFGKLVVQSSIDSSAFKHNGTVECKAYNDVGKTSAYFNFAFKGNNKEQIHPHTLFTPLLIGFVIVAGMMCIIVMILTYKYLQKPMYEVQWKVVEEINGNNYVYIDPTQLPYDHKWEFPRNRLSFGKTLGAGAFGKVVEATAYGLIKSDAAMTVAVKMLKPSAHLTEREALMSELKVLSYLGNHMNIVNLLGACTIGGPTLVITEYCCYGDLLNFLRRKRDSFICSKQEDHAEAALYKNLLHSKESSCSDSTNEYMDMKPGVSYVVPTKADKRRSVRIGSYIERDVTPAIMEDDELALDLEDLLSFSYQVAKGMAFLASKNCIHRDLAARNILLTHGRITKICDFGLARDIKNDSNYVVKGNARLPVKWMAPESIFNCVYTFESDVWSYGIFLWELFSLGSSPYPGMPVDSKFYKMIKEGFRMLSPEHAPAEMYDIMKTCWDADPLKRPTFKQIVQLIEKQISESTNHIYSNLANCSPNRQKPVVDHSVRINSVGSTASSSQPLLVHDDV
# Phosphatidylinositol 4,5-bisphosphate 3-kinase catalytic subunit alpha isoform, sequence (P42336 whole entry, canonical isoform): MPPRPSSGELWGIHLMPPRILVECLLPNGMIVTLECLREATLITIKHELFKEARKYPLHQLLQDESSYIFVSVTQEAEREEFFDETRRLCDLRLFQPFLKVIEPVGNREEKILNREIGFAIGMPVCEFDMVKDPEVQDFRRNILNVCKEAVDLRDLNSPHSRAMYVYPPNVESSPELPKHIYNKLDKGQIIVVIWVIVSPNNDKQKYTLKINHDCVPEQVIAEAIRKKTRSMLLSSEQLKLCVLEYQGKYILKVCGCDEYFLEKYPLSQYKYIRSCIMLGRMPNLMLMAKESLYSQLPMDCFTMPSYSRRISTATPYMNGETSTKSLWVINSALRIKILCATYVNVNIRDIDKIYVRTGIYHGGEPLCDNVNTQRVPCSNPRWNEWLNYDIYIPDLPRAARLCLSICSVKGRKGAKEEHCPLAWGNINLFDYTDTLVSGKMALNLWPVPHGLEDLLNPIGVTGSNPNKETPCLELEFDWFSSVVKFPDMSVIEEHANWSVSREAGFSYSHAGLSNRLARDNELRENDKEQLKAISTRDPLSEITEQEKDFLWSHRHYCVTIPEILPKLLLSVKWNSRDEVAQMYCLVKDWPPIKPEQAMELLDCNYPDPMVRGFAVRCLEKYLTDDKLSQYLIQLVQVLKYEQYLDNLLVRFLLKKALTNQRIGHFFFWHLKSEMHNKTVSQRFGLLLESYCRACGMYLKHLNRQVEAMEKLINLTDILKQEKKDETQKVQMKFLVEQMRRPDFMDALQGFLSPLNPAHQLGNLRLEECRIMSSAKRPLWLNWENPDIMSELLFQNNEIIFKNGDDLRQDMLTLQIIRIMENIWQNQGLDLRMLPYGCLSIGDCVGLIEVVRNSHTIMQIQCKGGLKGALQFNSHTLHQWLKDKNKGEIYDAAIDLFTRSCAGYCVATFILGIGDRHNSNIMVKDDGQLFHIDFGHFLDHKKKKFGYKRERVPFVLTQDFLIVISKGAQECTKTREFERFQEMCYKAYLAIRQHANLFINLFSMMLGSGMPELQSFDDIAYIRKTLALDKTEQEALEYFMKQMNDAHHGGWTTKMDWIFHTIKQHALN
SMILES,IC50 [1],IC50 [2],IC50 [3],IC50 [4],inhibition [5]
COc1ccc(-c2c[nH]c3ncc(-c4cccc(N)c4)cc23)cc1OC,> 10000 nM,1060 nM,1680 nM,6.3 nM,
COc1ccc(-c2c[nH]c3ncc(-c4ccccc4N)cc23)cc1OC,> 10000 nM,,,1330 nM,
COc1ccc(-c2c[nH]c3ncc(-c4ccc(Cl)cc4)cc23)cc1OC,> 10000 nM,,,457 nM,
COc1ccc(-c2c[nH]c3ncc(-c4ccccc4C)cc23)cc1OC,> 10000 nM,,,785 nM,
COc1ccc(-c2c[nH]c3ncc(-c4ccccc4)cc23)cc1OC,> 10000 nM,,,135 nM,
Cc1ccc(-c2c[nH]c3ncc(-c4cccc(N)c4)cc23)cc1,,,,> 10000 nM,
COc1ccc(-c2c[nH]c3ncc(-c4ccc5c(c4)OCO5)cc23)cc1OC,,10800 nM,,48.8 nM,
COc1cc(N)cc(-c2cnc3[nH]cc(-c4ccc(OC)c(OC)c4)c3c2)c1,,> 10000 nM,,26.2 nM,
Nc1cccc(-c2cnc3[nH]cc(-c4cccc(N)c4)c3c2)c1,,,,76.7 nM,
Cc1ccc(C(=O)Nc2ccc(CN3CCN(C)CC3)c(C(F)(F)F)c2)cc1C#Cc1cnc2cccnn12 [PONATINIB],,,350 nM,,
COc1ccc(-c2c[nH]c3ncc(-c4ccc(C#N)cc4)cc23)cc1OC,> 10000 nM,,,426 nM,
COc1ccc(-c2c[nH]c3ncc(-c4ccncc4)cc23)cc1OC,9700 nM,,,32.1 nM,
COc1ccc(-c2c[nH]c3ncc(-c4cnc(N)nc4)cc23)cc1OC,,1290 nM,,67.8 nM,
COc1ccc(-c2c[nH]c3ncc(-c4cccc(NS(=O)(=O)c5ccccc5)c4)cc23)cc1OC,,,,126 nM,
Cc1ccc(NC(=O)c2ccc(CN3CCN(C)CC3)cc2)cc1Nc1nccc(-c2cccnc2)n1 [IMATINIB],,,17000 nM,,
COc1ccc(-c2c[nH]c3ncc(-c4ccc(OCCN5CCOCC5)c(N)c4)cc23)cc1OC,,8540 nM,,13.9 nM,
COc1ccc(-c2c[nH]c3ncc(-c4cccc(C)c4)cc23)cc1OC,> 10000 nM,,,261 nM,
Nc1cccc(-c2cnc3[nH]cc(-c4ccccc4N)c3c2)c1,,,,1420 nM,
COc1ccc(-c2cnc3[nH]cc(-c4ccc(OC)c(OC)c4)c3c2)c(OC)c1,,5460 nM,,29.2 nM,
COc1ccc(-c2c[nH]c3ncc(-c4cc(F)cc(F)c4)cc23)cc1OC,> 10000 nM,,,102 nM,

SMILES,IC50 [1],IC50 [2],IC50 [3],IC50 [4],inhibition [5]
COc1ccc(-c2c[nH]c3ncc(-c4ccc(C)c(N)c4)cc23)cc1OC,,> 10000 nM,1430 nM,24.6 nM,
COc1ccc(-c2c[nH]c3ncc(-c4cccc(NC(C)=O)c4)cc23)cc1OC,,1160 nM,,65.1 nM,
Cc1nc(Nc2ncc(C(=O)Nc3c(C)cccc3Cl)s2)cc(N2CCN(CCO)CC2)n1 [DASATINIB],,,820 nM,,
COc1ccc(-c2c[nH]c3ncc(-c4cncc(NS(=O)(=O)c5ccccc5)c4)cc23)cc1OC,,,,346 nM,Active
COc1cc(OC)cc(-c2c[nH]c3ncc(-c4cccc(N)c4)cc23)c1,,,,320 nM,
COc1ccc(-c2c[nH]c3ncc(-c4cccc(N(C)C)c4)cc23)cc1OC,> 10000 nM,,,29.2 nM,
COc1ccc(-c2c[nH]c3ncc(-c4cccc(F)c4)cc23)cc1OC,> 10000 nM,,,520 nM,
COc1ccc(-c2c[nH]c3ncc(-c4cncc(N)c4)cc23)cc1OC,1450 nM,,,10.8 nM,
COc1ccc(-c2c[nH]c3ncc(-c4cccnc4)cc23)cc1OC,> 10000 nM,3330 nM,,60.1 nM,
COc1cccc(-c2c[nH]c3ncc(-c4cccc(N)c4)cc23)c1,,,,670 nM,
COc1cccc(-c2cnc3[nH]cc(-c4ccc(OC)c(OC)c4)c3c2)c1,,1520 nM,,28.7 nM,
COc1ccc(-c2c[nH]c3ncc(-c4ccc(N)cc4)cc23)cc1OC,,56.8 nM,,9.1 nM,
Nc1cccc(-c2cnc3[nH]cc(-c4ccc(Cl)cc4)c3c2)c1,,,,2260 nM,
COc1ccc(-c2c[nH]c3ncc(-c4cccc(N)c4)cc23)cc1,,,,398 nM,
COc1ccc(-c2c[nH]c3ncc(-c4cccc(C#N)c4)cc23)cc1OC,> 10000 nM,> 10000 nM,,63.8 nM,
COc1ccc(-c2c[nH]c3ncc(-c4ccc(C)cc4)cc23)cc1OC,> 10000 nM,> 10000 nM,,571 nM,
COc1ccc(-c2c[nH]c3ncc(-c4cccc(N)c4)cc23)cc1F,,,,104 nM,
COc1ccc(-c2cnc3[nH]cc(-c4ccc(OC)c(OC)c4)c3c2)cc1,> 10000 nM,371 nM,,32.1 nM,
COc1ccc(-c2c[nH]c3ncc(-c4ccc(F)cc4)cc23)cc1OC,> 10000 nM,,,72.8 nM,
